# Sampled rows, rich in hits. Any-hit rate of the full collection: about 3.5%.
# pPAFAH inh – pPAFAH enzyme inhibitors, primary screen, biochemical, fluorescence polarization, human | recombinant pPAFAH, FP-rhodamine probe fluorescence polarization | inhibition, % at 3.39 µM | actives 1.5% (n = 330,000) | AID 463082, 2010;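 active means inhibition above the mean inhibition across the screen plus 3 SD, cut at about 25% in these data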;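 further: inhibitors block binding of the rhodamine activity-based probe so polarization drops; 0% = enzyme with DMSO and 100% = wells lacking pPAFAH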
# Target sequence (Q13093 whole entry, looked up): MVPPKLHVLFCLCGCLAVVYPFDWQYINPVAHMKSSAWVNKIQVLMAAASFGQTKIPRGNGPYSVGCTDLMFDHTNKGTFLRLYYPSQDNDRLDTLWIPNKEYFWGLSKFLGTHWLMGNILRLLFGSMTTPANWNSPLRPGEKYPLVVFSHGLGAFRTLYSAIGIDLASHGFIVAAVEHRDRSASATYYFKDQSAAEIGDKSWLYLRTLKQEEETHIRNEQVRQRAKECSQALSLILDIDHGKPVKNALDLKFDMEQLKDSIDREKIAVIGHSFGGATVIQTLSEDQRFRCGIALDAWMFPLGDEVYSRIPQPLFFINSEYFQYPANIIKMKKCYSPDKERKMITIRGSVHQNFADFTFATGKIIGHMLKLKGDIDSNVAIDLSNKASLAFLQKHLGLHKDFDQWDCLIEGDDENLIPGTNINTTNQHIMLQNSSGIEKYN
# PAFAH2 FP inh – PAFAH2 enzyme inhibitors, primary screen, biochemical, fluorescence polarization, human. inhibition, % at 3.39 µM. actives 0.99% (n = 340,000). recombinant PAFAH2, FP-rhodamine activity probe. AID 492956, 2010. Platelet-activating factor acetylhydrolase 2, cytoplasmic (Homo sapiens), Q99487;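 active means inhibition above the mean over all tested compounds plus 3 SD, cut at about 30% in these data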;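 further: inhibitors block probe labeling of enzyme so polarization drops; 0% = enzyme with DMSO and 100% = wells lacking PAFAH2 protein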
# Apaf-1 inh – inhibitors of human Apaf-1 apoptosome, primary screen, biochemical, DEVD-Rh110 fluorescence, uHTS | Apoptotic protease-activating factor 1 (Homo sapiens), O14727 | reconstituted apoptosome caspase-3 activity | inhibition, % at 20 µM | actives 0.71% (n = 330,000); active means inhibition of at least 40% at 20 µM;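 further: plate controls were DMSO wells for no effect and DEVD-CHO caspase inhibitor wells for full effect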
#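 System: reconstituted apoptosome with Apaf-1, cytochrome c, caspase-9, procaspase-3, dATP; Signal: Rh110 fluorescence intensity; Schedule: 30 min compound preincubation, 50 min activation, room temperature; Reagent: cytochrome c trigger plus (Z-DEVD)2-Rh110 caspase-3 substrate.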
# PAFAH1B3 FP inh – PAFAH1B3 enzyme inhibitors, primary screen, biochemical, fluorescence polarization, human | Platelet-activating factor acetylhydrolase IB subunit alpha1 (Homo sapiens), Q15102 | recombinant PAFAH1B3, FP-rhodamine probe | inhibition, % at 3.39 µM | actives 0.28% (n = 340,000);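 active means inhibition above the screen-wide average of all tested compounds plus 3 SD, cut at about 25% in these data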;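 further: 0% = enzyme with DMSO only and 100% = wells lacking PAFAH1B3 protein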
# PAFAH1B2 inh – PAFAH1B2 enzyme inhibitors, primary screen, biochemical, fluorescence polarization, human. Platelet-activating factor acetylhydrolase IB subunit alpha2 (Homo sapiens), P68402. recombinant PAFAH1B2, FP-rhodamine activity probe. inhibition, % at 3.39 µM. actives 1.2% (n = 340,000). AID 492953, 2010;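 active means inhibition above the mean of all tested compounds plus 3 SD, cut at about 24% in these data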;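 further: 0% = enzyme with DMSO and 100% = wells lacking PAFAH1B2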
# PREPL inhibitor – PREPL enzyme inhibitors, primary screen, biochemical, fluorescence polarization | Prolyl endopeptidase-like (Homo sapiens), Q4J6C6 | recombinant PREPL, fluorescence polarization activity-based probe | inhibition, % at 5.96 µM | actives 0.68% (n = 320,000) | AID 2751, 2010; in the data active means inhibition above about 43%;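 further: 0% = enzyme with DMSO and 100% = wells lacking enzyme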
# Apaf-1 inh conf – Apaf-1 inhibitors, single-dose retest, confirmation, biochemical, fluorescence, DEVD-Rh110, 20 µM. shares compounds with Apaf-1 inh. inhibition, % at 20 µM. actives 25% (n = 1,800). reconstituted apoptosome, caspase-3 DEVD-Rh110 fluorescence;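 active means mean inhibition of at least 40% at 20 µM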;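 further: plate controls were DMSO wells for no effect and DEVD-CHO caspase inhibitor control wells for full effect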
# Rh110 quench – Rh110 fluorescence interference by putative Apaf-1 inhibitors, confirmation, artefact control for Apaf-1 inhibitor project, biochemical, 20 µM. shares compounds with Apaf-1 inh. quenched caspase reaction. activation (fluorescence interference), % at 20 µM. 1,800 tested, under 10 active. AID 504615, 2011;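 active means signal rise of 40% or more at 20 µM, treated as a fluorescence artifact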
# Fluor interf inh – fluorescence interference of Apaf-1 inhibitor hits, dose response, artefact control for Apaf-1 inhibitor project; 460 tested, under 10 active; shares compounds with Apaf-1 inh; fluorescence interference counterscreen, Apaf-1 assay format; IC50, µM; call rule not given here
# Numbers without * were called inactive; · = no result given; ! = repeats disagree.
SMILES,pPAFAH inh,PAFAH2 FP inh,Apaf-1 inh,PAFAH1B3 FP inh,PAFAH1B2 inh,PREPL inhibitor,Apaf-1 inh conf,Rh110 quench,Fluor interf inh
Cc1cc2oc3cc(NCCC4CCCN4C)ccc3c(=O)c2cc1C (centres undefined),3,2,44*,7,5,22,9,17,·
COC(=O)C1=C(C)N(Cc2ccccc2)C(=NCCc2c[nH]c3ccccc23)N[C@H]1c1ccccc1,-2,-2,69*,5,3,33,33,4,·
COc1cc(OC)cc(C(=O)NCC(C)NC(=O)c2cc(OC)cc(OC)c2)c1 (centres undefined),5,7,-5,8,-3,-1,·,·,·
COc1cccc(-c2sc3ccc(OC)cc3c2-c2ccc(OCCN3CCCC3)cc2)c1,7,-1,70*,8,-1,·,20,6,·
CCc1ccc2cccc3c2c1N=CN3C,5,4,87*,11,8,15,18,-4,·
C[C@@H]1CN([C@H](C)CO)C(=O)Cc2cc(NS(=O)(=O)c3ccc(F)cc3)ccc2O[C@H]1CN(C)Cc1ccc(C(=O)O)cc1,14,10,9,4,3,16,·,·,·
Nc1nnc(SCC(=O)NNC(=O)c2ccc([N+](=O)[O-])cc2)s1,-1,1,-5,2,6,-5,·,·,·
CC1=[N+](C)c2ccc3ccccc3c2C1(C)C,-31,-71,42*,-106,-37,-125,16,1,·
Cc1ccc(S(=O)(=O)N(CC(=O)Nc2ccccc2C(=O)O)c2ccccc2C)cc1,-3,2,5,16,3,-1,·,·,·
O=C1C(Cl)=C(NCCN2CCCCC2)C(=O)c2ccccc21,7,-1,68*,29*,3,13,79*,21,>100
CCC[C@@H](CN1CCC[C@H]1CN1C(N)=NC[C@@H]1Cc1ccccc1)N1C[C@@H](Cc2ccccc2)N(CCc2ccc(Cl)c(Cl)c2)C1=N,1,4,78*,2,3,32,30,-5,·
O=C(COC(=O)/C=C/c1ccccc1)NCCNC(=O)COC(=O)/C=C/c1ccccc1,-8,-1,4,2,1,-10,·,·,·
Cc1ccc(S(=O)(=O)N2CCC(=O)N(C(COCc3cccc(C)c3)Cc3ccccc3)CC2)cc1 (centres undefined),2,4,23,4,13,6,·,·,·
COC(=O)CCCC1=CC2=C(c3ccccc3)C(=O)C(C)(OC(=O)C3CCCC3)C(=O)C2=CN1CC(C)C (centres undefined),1,-3,41*,3,1,18,19,4,·
Cc1cc(F)cc(C)c1Cn1cnc2c(cnn2C(C)(C)C)c1=O,-7,-6,25,15,6,10,·,·,·
CC(=O)Nc1ccc(NS(=O)(=O)c2ccc(-c3cnc(C4CC4)o3)cc2)cc1,3,4,-2,9,3,2,·,·,·
COC(CNC(=O)c1ccc2c3c(onc13)-c1ccccc1C2=O)OC,7,0,73*,11,5,28,57*,10,>100
COc1ccc(C)cc1N=Nc1ccc(O)c2ncccc12,·,-2,·,3,3,·,·,·,·
O=C(O)CN1CCN(Cc2ccccc2Cl)C1=O,1,-9,-5,-2,-2,5,·,·,·
C[C@H]1COC(=O)[C@@H](Cc2ccc(F)cc2)C/C=C\C[C@H](CC(=O)N(CCO)Cc2ccccc2)C(=O)N1,3,3,4,8,19,25,·,·,·

# Source: PubChem (several laboratories)
